Test results as given in article PMC4433557 (ACS chemical biology, 2015).
One block for each molecule: values may come before it. Where a SMILES comes first, the peptide text is derived from it. Where no end group is shown, it is not given here. [ ]: non-standard residue; d: D form. Phe(4-F) = N[C@@H](Cc1ccc(F)cc1)C(=O)O; pS = N[C@@H](COP(=O)(O)O)C(=O)O; βAla = NCCC(=O)O

Legend:
[1] = molecular target: BRCA1 (BRCT)2 (Homo sapiens, UniProt P38398); assay: isothermal titration calorimetry with TR-; assay type: binding; conditions: ITC
[2] = tested on: phospho-CtIP and BRCA1 (BRCT)2; assay: pull down-western of phospho-CtIP-myc from cell lysates with BRCA1; assay type: binding; conditions: synthesized peptide, increasing concentrations
[3] = molecular target: BRCA1 (BRCT)2 (thioredoxin-(BRCT)2 fusion) (Homo sapiens, UniProt P38398); assay: competition fluorescence polarization assay against FAM-β-A-pSPTF-NH2; assay type: binding
Method in brief: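 Competition fluorescence polarization: 20 nM FAM-β-A-pSPTF tracer plus 2.7 μM thioredoxin-(BRCT)2 fusion, titrated with variable concentrations of test peptide. IC50 obtained by fitting a four-parameter logistic equation.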

[4] = molecular target: BACH1-derived tetrapeptide (Homo sapiens) (UniProt Q9BX63); conditions: cited from earlier work
[5] = tested on: GST-BRCA1 (BRCT)2 S1655A; assay: fluorescence polarization binding to GST-BRCA1; set-up: species or system human; conditions: FP; fluorescent peptides FAM-β-Ala-8.6 or FITC-BACH1 peptide
Method in brief: (§1)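 Direct fluorescence polarization of GST-BRCA1 (BRCT)2 point mutants and wild type, using either the labelled BACH1 phosphopeptide (FITC-[…]-NH2) or FAM-β-Ala-labelled test peptide as probe. KD for each mutant was determined by FP, then normalized to the wild-type GST-(BRCT)2 KD.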

[6] = tested on: GST-BRCA1 (BRCT)2 K1702M; assay: fluorescence polarization binding to GST-BRCA1; set-up: species or system human; conditions: FP; FITC-BACH1 peptide
Method in brief: as §1

[7] = tested on: GST-BRCA1 (BRCT)2 E1698A; assay: fluorescence polarization binding to GST-BRCA1; set-up: species or system human; conditions: FP; FITC-BACH1 peptide
Method in brief: as §1

[8] = tested on: GST-BRCA1 (BRCT)2 N1774A; assay: fluorescence polarization binding to GST-BRCA1; set-up: species or system human; conditions: FP; FITC-BACH1 peptide
Method in brief: as §1

[9] = molecular target: thioredoxin-(BRCT)2 fusion (human) (UniProt P38398); assay: ITC
[10] = molecular target: GST-BRCA1 (BRCT)2 K1702M (human) (UniProt P38398); assay: fluorescence polarisation
[11] = molecular target: thioredoxin-(BRCT)2 fusion (human) (UniProt P38398); assay: fluorescence polarisation

Sequence of BACH1-derived tetrapeptide (Homo sapiens) (Q9BX63 whole entry, looked up, tested part not stated): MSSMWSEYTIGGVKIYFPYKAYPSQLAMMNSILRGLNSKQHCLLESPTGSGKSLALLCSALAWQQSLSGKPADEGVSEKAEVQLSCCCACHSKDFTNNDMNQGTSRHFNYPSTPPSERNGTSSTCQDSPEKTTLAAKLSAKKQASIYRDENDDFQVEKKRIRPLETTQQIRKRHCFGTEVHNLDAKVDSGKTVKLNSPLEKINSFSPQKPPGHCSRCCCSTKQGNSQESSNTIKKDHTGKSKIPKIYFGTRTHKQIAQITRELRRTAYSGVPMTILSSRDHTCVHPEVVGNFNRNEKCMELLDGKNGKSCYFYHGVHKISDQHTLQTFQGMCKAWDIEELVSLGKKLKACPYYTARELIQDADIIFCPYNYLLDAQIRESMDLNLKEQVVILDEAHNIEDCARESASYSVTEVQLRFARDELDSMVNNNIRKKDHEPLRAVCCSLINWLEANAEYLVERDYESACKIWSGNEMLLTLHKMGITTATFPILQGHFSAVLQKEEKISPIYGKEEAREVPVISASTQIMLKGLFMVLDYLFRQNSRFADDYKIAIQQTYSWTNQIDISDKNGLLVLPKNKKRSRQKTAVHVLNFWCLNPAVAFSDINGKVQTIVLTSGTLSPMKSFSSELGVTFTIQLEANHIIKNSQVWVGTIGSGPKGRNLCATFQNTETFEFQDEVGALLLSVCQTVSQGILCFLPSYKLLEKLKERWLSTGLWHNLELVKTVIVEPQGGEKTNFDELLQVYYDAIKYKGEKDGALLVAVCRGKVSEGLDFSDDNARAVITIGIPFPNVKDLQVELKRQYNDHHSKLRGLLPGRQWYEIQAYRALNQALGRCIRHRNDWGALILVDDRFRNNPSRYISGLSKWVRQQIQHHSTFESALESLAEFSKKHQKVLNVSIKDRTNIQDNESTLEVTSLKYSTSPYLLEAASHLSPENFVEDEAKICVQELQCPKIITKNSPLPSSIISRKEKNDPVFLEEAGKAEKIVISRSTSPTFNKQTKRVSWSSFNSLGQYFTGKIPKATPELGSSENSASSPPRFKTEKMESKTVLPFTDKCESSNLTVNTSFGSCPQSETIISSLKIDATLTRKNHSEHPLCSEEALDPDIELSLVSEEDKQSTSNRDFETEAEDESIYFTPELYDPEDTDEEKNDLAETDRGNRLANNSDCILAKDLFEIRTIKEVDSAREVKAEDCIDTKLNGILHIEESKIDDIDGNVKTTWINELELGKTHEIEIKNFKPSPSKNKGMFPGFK

- binding after substitution of the two 4FPhe with Phe [1]: did not significantly abrogate binding
Molecule: 8.6 Nat: peptide 8.6 with the two 4FPhe substituted with Phe (MCTIDFDEYRFRKT)
- blocking of binding of phospho-CtIP and BRCA1 in cell lysates [2]: able to block the binding

- fold lower KD than peptide 8.6 ([1]; 25 °C, pH 7.4, TR-(BRCT)2 20 uM, peptide 214 μM): 10 fold
Molecule: 8.6E8pS: mutant of peptide 8.6 containing the Glu to pSer mutation (MCTID[Phe(4-F)]D[pS]YR[Phe(4-F)]RKT)

- IC50 [3]: 24 ± 2 µM
Molecule: CC[C@H](C)[C@H](NC(=O)[C@H](Cc1ccc(F)cc1)NC(=O)[C@H](CC(=O)O)NC(=O)[C@H](CC(N)=O)NC(=O)[C@H](CS)NC(=O)[C@H](CCSC)NC(C)=O)C(=O)N[C@@H](Cc1ccc(F)cc1)C(=O)N[C@@H](CCCNC(=N)N)C(=O)N[C@@H](CCCNC(=N)N)C(=O)N[C@@H](CO)C(=O)N[C@H](C(=O)N[C@@H](Cc1ccc(F)cc1)C(=O)N[C@@H](CCCNC(=N)N)C(=O)N[C@@H](C)C(N)=O)[C@@H](C)O [8.1] (Ac-MCND[Phe(4-F)]I[Phe(4-F)]RRST[Phe(4-F)]RA-NH2)

- IC50 [3]: 49 ± 5 µM
Molecule: CC[C@H](C)[C@H](NC(=O)[C@H](Cc1ccc(F)cc1)NC(=O)[C@H](CC(=O)O)NC(=O)[C@H](CO)NC(=O)[C@H](CS)NC(=O)[C@H](CCSC)NC(C)=O)C(=O)N[C@@H](Cc1ccc(F)cc1)C(=O)N[C@@H](CO)C(=O)N[C@@H](CCCNC(=N)N)C(=O)N[C@@H](CCCNC(=N)N)C(=O)N[C@H](C(=O)N[C@@H](Cc1ccc(O)cc1)C(=O)N[C@H](C(=O)N[C@@H](Cc1ccc(F)cc1)C(N)=O)[C@@H](C)O)[C@@H](C)O [8.2] (Ac-MCSD[Phe(4-F)]I[Phe(4-F)]SRRTYT[Phe(4-F)]-NH2)

Molecule: CSCC[C@H](NC(C)=O)C(=O)N[C@@H](CS)C(=O)N[C@@H](Cc1ccc(O)cc1)C(=O)N[C@@H](CC(=O)O)C(=O)N[C@@H](Cc1ccc(F)cc1)C(=O)N[C@@H](CC(=O)O)C(=O)N[C@H](C(=O)N[C@H](C(=O)N[C@@H](CC(N)=O)C(=O)N[C@@H](CC(=O)O)C(=O)N[C@@H](Cc1c[nH]cn1)C(=O)N[C@H](C(=O)N[C@@H](Cc1ccc(F)cc1)C(N)=O)[C@@H](C)O)[C@@H](C)O)[C@@H](C)O [8.5] (HELM PEPTIDE1{[ac].M.C.Y.D.[O=C([C@H](Cc1ccc(F)cc1)N[*:1])[*:2]].D.T.T.N.D.H.T.[O=C([C@H](Cc1ccc(F)cc1)N[*:1])[*:2]].[am]}$$$$V2.0)
- IC50 [3]: 26 ± 2 µM

Molecule: BRCA1 BRCT2 (from UniProt P38398)
- Kd [4]: 0.19 µM

- binding to S1655A mutant versus wild type [5]: completely abolished recognition
- binding to K1702M mutant versus wild type [6]: completely abolished recognition
- change in affinity, E1698A versus wild type [7]: no significant change in affinity
- change in affinity, N1774A versus wild type [8]: no significant change in affinity
Molecule: FITC-SRSTpSTPFNK-NH2 [pSer peptide]

Molecule: Y9A: Tyr to Ala mutant of peptide 8.6 (MCTID[Phe(4-F)]DEAR[Phe(4-F)]RKT)
- competitive binding of alanine mutant relative to wild-type 8.6 ([3]; competition FP, TR-BRCA1 (BRCT)2 2.5 μM, FAM-β-Ala-pSPTF-NH2 20 nM): competed more effectively for binding than the wild-type 8.6

- fold lower KD than peptide 8.6 [9]: 10 fold
Molecule: MCTID[Phe(4-F)]D[pS]YR[Phe(4-F)]RKT [peptide 8.6E8pS]

- fold reduction in binding against wild-type GST-BRCA1 (BRCT)2 [10]: 6 fold
Molecule: {FAM-βAla}-MCTIDFDEYRFRKT-NH2 [FAM-β-Ala-…-NH2]

- IC50 [11]: 10 µM
- Kd [9]: 3.7 µM
- dH (printed as a magnitude; the paper calls it negative) [9]: 103 kJ/mol
B1: peptide 8.6 (peptide)
peptide: MCTIDFDEYRFRKT
HELM: PEPTIDE1{[ac].M.C.T.I.D.[O=C([C@H](Cc1ccc(F)cc1)N[*:1])[*:2]].D.E.Y.R.[O=C([C@H](Cc1ccc(F)cc1)N[*:1])[*:2]].R.K.T.[am]}$$$$V2.0
SMILES: CC[C@H](C)[C@H](NC(=O)[C@@H](NC(=O)[C@H](CS)NC(=O)[C@H](CCSC)NC(C)=O)[C@@H](C)O)C(=O)N[C@@H](CC(=O)O)C(=O)N[C@@H](Cc1ccc(F)cc1)C(=O)N[C@@H](CC(=O)O)C(=O)N[C@@H](CCC(=O)O)C(=O)N[C@@H](Cc1ccc(O)cc1)C(=O)N[C@@H](CCCNC(=N)N)C(=O)N[C@@H](Cc1ccc(F)cc1)C(=O)N[C@@H](CCCNC(=N)N)C(=O)N[C@@H](CCCCN)C(=O)N[C@H](C(N)=O)[C@@H](C)O
